These results are taken from publication PMC10925177 (bioRxiv, 2024).

One assay relates to GLP mRNA. In words: RT-qPCR of GLP mRNA in H1299 cells. The format is cell-based. The settings on record: 3 μM, 24 h, normalized to DMSO. An outline of the steps:
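H1299 cells were treated with DMSO or test compound at 3 μM for 24 h. Total RNA was extracted and reverse-transcribed to cDNA. qPCR used gene-specific primers for G9a and GLP, and a GAPDH primer set was included.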
(Quantitative PCR measures a nucleic acid by following its amplification.)

The next assay deals with 22Rv1 cells. In words: Clonogenicity assay in 22Rv1 cells. The format is cell-based. The settings on record: 8 days treatment, crystal violet. An outline of the steps: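 22Rv1 cells were seeded at 50,000 per well in 6-well plates. They were treated continuously with the test compound at the indicated concentrations for 8 days, then stained with 0.5% crystal violet. Three independent biological experiments were run.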

In another assay the target is T1, PRMT7 (Homo sapiens, UniProt Q9NVM4).
T1 sequence (Q9NVM4 1-692): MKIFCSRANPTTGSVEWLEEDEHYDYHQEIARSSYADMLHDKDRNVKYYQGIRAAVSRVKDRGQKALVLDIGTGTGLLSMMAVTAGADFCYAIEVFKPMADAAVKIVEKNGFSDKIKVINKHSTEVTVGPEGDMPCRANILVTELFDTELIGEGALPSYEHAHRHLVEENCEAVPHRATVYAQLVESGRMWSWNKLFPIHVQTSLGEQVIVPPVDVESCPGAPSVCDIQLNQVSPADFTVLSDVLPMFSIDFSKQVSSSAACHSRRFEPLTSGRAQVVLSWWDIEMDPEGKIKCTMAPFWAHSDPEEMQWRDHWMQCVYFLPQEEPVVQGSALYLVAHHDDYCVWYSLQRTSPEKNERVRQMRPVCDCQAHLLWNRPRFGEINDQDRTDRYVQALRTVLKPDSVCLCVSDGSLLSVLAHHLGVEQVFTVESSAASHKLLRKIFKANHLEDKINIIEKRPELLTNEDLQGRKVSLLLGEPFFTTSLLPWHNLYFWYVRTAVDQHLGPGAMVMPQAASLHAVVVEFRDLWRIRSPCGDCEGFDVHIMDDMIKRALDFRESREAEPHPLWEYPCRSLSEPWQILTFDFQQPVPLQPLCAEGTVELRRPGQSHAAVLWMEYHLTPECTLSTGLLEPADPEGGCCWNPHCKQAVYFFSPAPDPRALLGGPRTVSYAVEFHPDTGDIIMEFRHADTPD
In words: Radioactive methyltransferase assay, PRMT7. Conditions: 10 μM compound. The format is biochemical. An outline of the steps:
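The selectivity screen covered 21 protein methyltransferases in radioisotope-based MT HotSpot methyltransferase assays run by a contract laboratory. Test compound was at 10 μM. Each assay was run in duplicate and reported as mean ± SD of the two replicates.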

The next assay has as its target T2, GLP (Homo sapiens, UniProt Q9H9B1).
T2 sequence (Q9H9B1 1-1298): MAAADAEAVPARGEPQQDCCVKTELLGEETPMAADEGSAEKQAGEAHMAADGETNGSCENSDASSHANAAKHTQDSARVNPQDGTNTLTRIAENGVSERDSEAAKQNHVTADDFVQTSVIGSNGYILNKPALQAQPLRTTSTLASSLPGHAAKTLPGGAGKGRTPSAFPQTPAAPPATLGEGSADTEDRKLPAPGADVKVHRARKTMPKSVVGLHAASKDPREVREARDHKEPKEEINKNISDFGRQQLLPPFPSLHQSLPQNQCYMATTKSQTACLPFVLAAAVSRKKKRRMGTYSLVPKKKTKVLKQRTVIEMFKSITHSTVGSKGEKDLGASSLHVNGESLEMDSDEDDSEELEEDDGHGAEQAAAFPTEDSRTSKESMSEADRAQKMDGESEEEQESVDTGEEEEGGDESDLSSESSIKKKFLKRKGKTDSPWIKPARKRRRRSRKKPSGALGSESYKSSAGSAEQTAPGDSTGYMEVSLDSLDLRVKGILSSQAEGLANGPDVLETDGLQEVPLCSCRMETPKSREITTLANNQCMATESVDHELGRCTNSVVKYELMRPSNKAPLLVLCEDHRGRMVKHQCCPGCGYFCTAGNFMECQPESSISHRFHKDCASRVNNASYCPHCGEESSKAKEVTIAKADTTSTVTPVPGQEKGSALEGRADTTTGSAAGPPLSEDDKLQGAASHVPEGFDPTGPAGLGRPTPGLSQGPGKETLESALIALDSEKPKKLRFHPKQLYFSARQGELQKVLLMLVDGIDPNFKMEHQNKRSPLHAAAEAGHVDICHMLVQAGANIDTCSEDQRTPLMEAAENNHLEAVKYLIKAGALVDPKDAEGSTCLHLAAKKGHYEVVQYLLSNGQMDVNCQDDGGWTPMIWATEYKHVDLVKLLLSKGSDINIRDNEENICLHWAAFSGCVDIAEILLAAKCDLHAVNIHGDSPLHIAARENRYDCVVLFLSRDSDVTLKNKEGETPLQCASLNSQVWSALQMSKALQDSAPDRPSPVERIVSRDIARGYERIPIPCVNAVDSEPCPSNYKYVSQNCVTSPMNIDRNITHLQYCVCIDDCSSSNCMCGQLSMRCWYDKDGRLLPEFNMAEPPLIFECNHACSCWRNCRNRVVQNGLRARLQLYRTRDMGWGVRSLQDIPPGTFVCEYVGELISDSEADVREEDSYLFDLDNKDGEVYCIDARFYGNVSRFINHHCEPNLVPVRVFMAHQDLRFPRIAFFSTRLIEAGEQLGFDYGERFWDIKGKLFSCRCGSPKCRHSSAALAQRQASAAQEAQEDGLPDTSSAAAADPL
In words: Western blot of GLP protein levels in cancer cells. The format is cell-based. In outline:
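Cells (22Rv1, K562, H1299) were treated for 24 h at the indicated concentrations; 22Rv1 time courses were run at 3 μM. Cells were lysed in RIPA with protease inhibitors, and 10–30 μg of protein was resolved by SDS-PAGE and transferred to PVDF. Blots were probed overnight at 4 °C, with vinculin/β-actin as loading controls. Band intensity was normalised to DMSO, with n = 2 independent experiments (mean ± SD).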

The target of another assay is EZH2 (Homo sapiens, UniProt Q15910). In words: Radioactive methyltransferase assay, EZH2. Conditions: 10 μM compound. The format is biochemical.
Chain of EZH2 (Q15910 whole entry): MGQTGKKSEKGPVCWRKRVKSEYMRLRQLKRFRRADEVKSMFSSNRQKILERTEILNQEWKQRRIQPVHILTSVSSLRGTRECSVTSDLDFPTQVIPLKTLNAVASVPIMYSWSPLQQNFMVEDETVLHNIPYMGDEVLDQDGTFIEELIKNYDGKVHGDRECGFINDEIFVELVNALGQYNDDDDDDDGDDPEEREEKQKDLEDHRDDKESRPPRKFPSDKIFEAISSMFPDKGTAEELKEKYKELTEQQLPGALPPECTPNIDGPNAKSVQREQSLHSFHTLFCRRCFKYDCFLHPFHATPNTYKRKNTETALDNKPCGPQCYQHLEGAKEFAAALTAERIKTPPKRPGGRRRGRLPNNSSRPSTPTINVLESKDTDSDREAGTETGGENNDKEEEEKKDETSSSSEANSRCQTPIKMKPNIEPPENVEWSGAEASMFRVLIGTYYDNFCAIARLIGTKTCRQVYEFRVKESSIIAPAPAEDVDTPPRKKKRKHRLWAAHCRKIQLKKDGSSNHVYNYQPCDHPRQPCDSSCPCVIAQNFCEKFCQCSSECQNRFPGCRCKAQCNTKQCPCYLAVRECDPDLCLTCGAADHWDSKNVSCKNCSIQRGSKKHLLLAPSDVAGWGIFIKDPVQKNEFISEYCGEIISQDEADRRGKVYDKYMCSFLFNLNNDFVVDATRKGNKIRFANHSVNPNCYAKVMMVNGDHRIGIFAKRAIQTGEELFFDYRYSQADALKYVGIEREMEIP
Chain of EZH2 (O75530 whole entry partner): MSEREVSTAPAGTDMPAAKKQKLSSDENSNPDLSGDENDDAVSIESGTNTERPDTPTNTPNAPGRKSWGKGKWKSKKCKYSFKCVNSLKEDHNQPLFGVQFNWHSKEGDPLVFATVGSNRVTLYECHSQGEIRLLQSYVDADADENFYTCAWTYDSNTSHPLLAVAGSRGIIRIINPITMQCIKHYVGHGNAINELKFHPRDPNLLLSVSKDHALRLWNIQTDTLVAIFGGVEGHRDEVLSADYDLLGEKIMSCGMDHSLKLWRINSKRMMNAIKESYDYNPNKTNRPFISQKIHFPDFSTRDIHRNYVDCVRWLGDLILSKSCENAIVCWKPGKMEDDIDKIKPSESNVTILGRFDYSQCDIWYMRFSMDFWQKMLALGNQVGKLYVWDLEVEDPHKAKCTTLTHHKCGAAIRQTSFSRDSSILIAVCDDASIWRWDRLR
Chain of EZH2 (Q15022 whole entry partner): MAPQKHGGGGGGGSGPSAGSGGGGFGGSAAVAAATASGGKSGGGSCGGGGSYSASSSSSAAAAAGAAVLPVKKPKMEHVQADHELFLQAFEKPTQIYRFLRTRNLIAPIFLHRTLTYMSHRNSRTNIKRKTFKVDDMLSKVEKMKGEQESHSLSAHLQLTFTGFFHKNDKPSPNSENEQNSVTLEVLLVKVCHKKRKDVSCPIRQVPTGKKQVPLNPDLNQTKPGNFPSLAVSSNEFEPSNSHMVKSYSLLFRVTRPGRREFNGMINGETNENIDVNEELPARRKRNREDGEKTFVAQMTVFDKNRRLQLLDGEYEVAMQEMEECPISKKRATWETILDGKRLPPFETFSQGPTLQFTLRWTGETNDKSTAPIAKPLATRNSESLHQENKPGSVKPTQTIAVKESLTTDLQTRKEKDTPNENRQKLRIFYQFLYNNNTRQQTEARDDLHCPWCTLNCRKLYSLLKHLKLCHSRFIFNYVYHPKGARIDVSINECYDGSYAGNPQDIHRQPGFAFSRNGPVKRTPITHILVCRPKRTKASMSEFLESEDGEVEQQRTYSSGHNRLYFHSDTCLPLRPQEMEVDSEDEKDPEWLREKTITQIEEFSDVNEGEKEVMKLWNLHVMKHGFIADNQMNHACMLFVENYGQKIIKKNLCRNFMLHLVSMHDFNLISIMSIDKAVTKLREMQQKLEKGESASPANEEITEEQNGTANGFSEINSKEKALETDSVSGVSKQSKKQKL
Chain of EZH2 (Q09028 whole entry partner): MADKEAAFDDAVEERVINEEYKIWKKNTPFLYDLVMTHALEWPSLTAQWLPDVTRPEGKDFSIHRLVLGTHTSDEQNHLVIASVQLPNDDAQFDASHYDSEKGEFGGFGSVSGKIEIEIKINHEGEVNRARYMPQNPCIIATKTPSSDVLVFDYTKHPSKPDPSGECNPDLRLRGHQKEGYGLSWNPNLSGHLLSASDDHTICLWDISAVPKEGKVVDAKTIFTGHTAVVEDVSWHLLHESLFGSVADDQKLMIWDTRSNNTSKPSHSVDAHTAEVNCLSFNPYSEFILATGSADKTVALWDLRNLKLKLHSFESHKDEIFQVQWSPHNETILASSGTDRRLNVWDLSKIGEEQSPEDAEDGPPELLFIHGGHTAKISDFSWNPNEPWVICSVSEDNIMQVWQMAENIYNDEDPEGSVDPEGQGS
Chain of EZH2 (Q6ZN18 whole entry partner): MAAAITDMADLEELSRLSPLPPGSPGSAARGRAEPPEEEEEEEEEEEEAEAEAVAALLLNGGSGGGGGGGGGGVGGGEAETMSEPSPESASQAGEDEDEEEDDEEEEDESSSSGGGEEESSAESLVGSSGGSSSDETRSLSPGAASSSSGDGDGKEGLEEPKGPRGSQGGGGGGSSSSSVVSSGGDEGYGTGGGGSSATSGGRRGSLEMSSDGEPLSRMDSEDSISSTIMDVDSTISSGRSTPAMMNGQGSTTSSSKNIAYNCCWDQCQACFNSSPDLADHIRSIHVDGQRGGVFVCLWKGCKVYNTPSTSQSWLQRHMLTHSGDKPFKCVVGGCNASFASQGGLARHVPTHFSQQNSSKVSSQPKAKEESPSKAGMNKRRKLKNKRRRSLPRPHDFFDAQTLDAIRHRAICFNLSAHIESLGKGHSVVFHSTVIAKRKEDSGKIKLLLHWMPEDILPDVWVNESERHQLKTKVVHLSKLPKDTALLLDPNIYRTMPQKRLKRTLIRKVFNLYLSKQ

With `COc1cc2c(NC3CCN(CCCC(=O)NCCCCCCCCCCCC(=O)N[C@H](C(=O)N4C[C@H](O)C[C@H]4C(=O)NCc4ccc(-c5scnc5C)cc4)C(C)(C)C)CC3)nc(N3CCC(F)(F)CC3)nc2cc1OCCCN1CCCC1` [Compound 10, (2S,4R)-1-((S)-2-(12-(4-(4-((2-(4,4-difluoropiperidin-1-yl)-6-methoxy-7-(3-(pyrrolidin-1-yl)propoxy)quinazolin-4-yl)amino)piperidin-1-yl)butanamido)dodecanamido)-3,3-dimethylbutanoyl)-4-hydroxy-N-(4-(4-methylthiazol-5-yl)benzyl)pyrrolidine-2-carboxamide], the “mRNA levels of GLP” value with GLP mRNA was “did not significantly alter”. Besides, in the assay on 22Rv1 cells, the “inhibition of 22Rv1 cell colony formation” value is listed as “able to inhibit”. Besides, on PRMT7, the “inhibition of PRMT7” value was “moderately inhibited”. Also, the “GLP degradation, in words” value at GLP (22Rv1 cells, 1 μM, 24 h, WB (Figure 3A)) is recorded as “potently induced degradation”. At GLP (22Rv1 cells, 3 μM), the “duration of GLP degradation effect” value is reported as “up to 48 h”, the “time at which GLP degradation was first observed” value was determined as 4 h and the “time to complete GLP degradation” value is “around 24 h”. In addition, on GLP (H1299 cells, 3 μM, 24 h, WB), the “GLP degradation, in words” value was “degraded”. Moreover, the “GLP degradation, in words” value on GLP (K562 cells, 3 μM, 24 h, WB) is “induced G9a and GLP degradation”. Moreover, the DC50 at GLP (read-out: half-maximal degradation concentration (DC50) for GLP, 22Rv1 cells, 24 h, WB) amounted to 260 ± 53 nM. In addition, the “inhibition of EZH2” value at EZH2 was “moderately inhibited”.
